# Measurements collected from several papers.
# Each line is one published result; the experiments were not run side by side.
# Target: Proto-oncogene tyrosine-protein kinase Src (SRC, Homo sapiens, UniProt P12931)
SMILES,test,setting,measurement,value
COc1ccc2oc(-c3ccc4nc(N)oc4c3)c/c(=N\c3ccccc3NC(=O)CCN)c2c1,binding,1 µM,remaining binding,72%
CCCCC(=O)Nc1ccc(-c2ccc3ncn(CCC)c(=O)c3c2)cn1,"binding, competition with immobilised ligand",0.5 µM,remaining binding,97%
Cc1ccc(NC(=O)c2ccnc(C(F)(F)F)c2)cc1-c1cc(OCCO)nc(N2CCOCC2)c1,"binding, competition with immobilised ligand",1 µM,remaining binding,100%
C#Cc1cc(-c2cc(Nc3nc(N[C@@H](C)c4ccc(F)cn4)ncc3Cl)n[nH]2)ccc1C=O,"enzyme activity, inhibitor",0.2 µM,inhibition,37.7%
Cc1cc2c(C(N)=O)c(N)n(-c3c(C)ccc(O)c3C)c2nc1C,"enzyme activity, inhibitor, TR-FRET",3.333 µM,inhibition,100%
Cc1cc(O)c(-c2ccc([C@@H](C)CN(C)C)cc2)c2c1[nH]c(=O)c1sccc12,"enzyme activity, inhibitor",0.1 µM,inhibition,-1.37%
C=CC(=O)N1CCC([C@@H]2CCNc3c(C(N)=O)c(-c4ccc(Oc5ccccc5)cc4)nn32)CC1,"enzyme activity, inhibitor",1 µM,inhibition,42%
N#Cc1ccc(NC(=O)Nc2ccccc2)cc1,"cell-free assay, competition with immobilised ligand",25 µM,remaining binding,100%
CO[C@@H]1[C@H](N(C)C(=O)c2ccccc2)C[C@H]2O[C@]1(C)n1c3ccccc3c3c4c(c5c6ccccc6n2c5c31)C(=O)NC4,"enzyme activity, inhibitor",1 µM,inhibition,31%
C[C@H]1CC[C@H](n2c3cnccc3c3cnc(Nc4ccc5c(n4)CCN(C(=O)CO)C5)nc32)CC1,"cell-free assay, competition with immobilised ligand",1 µM,remaining binding,65%
